Assay results as given in ChEMBL document CHEMBL1125042, “Hypolipidemic activity of rifamycin derivatives” (J Med Chem, 1990).
Converted amounts (≈) assume the structure as drawn.

Columns and labels:
Type in all cases: functional
Staphylococcus aureus = assay: Antibacterial activity against Staphylococcus aureus 10B
How it was run: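 Agar dilution on DST agar with 2-fold drug dilutions. Inoculum of 10⁴ viable S. aureus 10B was taken from liquid-nitrogen stock, thawed 30 min and not subcultured. It was applied by multipoint replicator and incubated overnight at 37 °C. MIC is the lowest concentration inhibiting growth relative to control cultures.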

Rattus norvegicus [1] = assay: Hypolipidemic activity was determined in male rats, and low-density lipoprotein level was determined at 50 mg/kg
How it was run: (§1)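 Male Wistar rats (200–230 g), eight per group, were dosed orally in PEG 400 at 8 a.m. for 4 days, plus a second dose at 4 p.m. on day 4. Rats were fasted 16 h and killed 16 h after the last dose. Sera from pairs of rats were pooled. LDL (up to 1.040 g/cm³) was separated by ultracentrifugation and the HDL infranatant taken. Cholesterol was measured enzymatically. Results are % versus vehicle control, mean ± SEM of four pools, Student's t test.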

Rattus norvegicus [2] = assay: Tested for hypolipidemic activity in male rats, cholesterol was determined in serum at 50 mg/kg
How it was run: (§2)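 Groups of eight male Wistar rats (200–230 g) dosed orally in PEG 400, either daily for 7 days (killed 24 h after the last dose) or for 4 days with a second dose on day 4 (killed 16 h later). Fasted 16 h. Paired sera pooled, lipoproteins separated by ultracentrifugation (1.006 and 1.040 g/cm³), HDL taken as the infranatant. Cholesterol measured enzymatically; % vs vehicle, mean ± SEM of four pools.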

Rattus norvegicus [3] = assay: Hypolipidemic activity was determined in male rats, and high-density lipoprotein level was determined at 50 mg/kg; how it was run: as §1
Rattus norvegicus [4] = assay: Tested for hypolipidemic activity in male rats, cholesterol was determined in serum at 20 mg/kg; how it was run: as §2
Rattus norvegicus [5] = assay: Hypolipidemic activity was determined in male rats, and high-density lipoprotein level was determined at 20 mg/kg; how it was run: as §1
Rattus norvegicus [6] = assay: Hypolipidemic activity was determined in male rats, and low-density lipoprotein level was determined at 20 mg/kg; how it was run: as §1

| SMILES | MIC (Staphylococcus aureus) | Activity (Rattus norvegicus [1]) | Activity (Rattus norvegicus [2]) | Activity (Rattus norvegicus [3]) | Activity (Rattus norvegicus [4]) | Activity (Rattus norvegicus [5]) | Activity (Rattus norvegicus [6]) |
| --- | --- | --- | --- | --- | --- | --- | --- |
| COC1/C=C/OC2(C)Oc3c(C)c(O)c4c(O)c(c(C=NN5CCN(Cc6c(C)cc(C)cc6C)CC5)c(O)c4c3C2=O)NC(=O)/C(C)=C\C=C\C(C)C(O)C(C)C(O)C(C)C(OC(C)=O)C1C (configuration not stated) | 0.05 µg/mL (≈ 0.0531 µM) | -39% | -81% | -79% | – | – | – |
| COC1/C=C/OC2(C)Oc3c(C)c(O)c4c(O)c(c(N5CCC(C)CC5)c(O)c4c3C2=O)NC(=O)/C(C)=C\C=C\C(C)C(O)C(C)C(O)C(C)C(OC(C)=O)C1C (configuration not stated) | < 0.1 µg/mL | – | – | – | -23% | -30% | 23% |
| COC1/C=C/OC2(C)Oc3c(C)c(O)c4c(=O)c(c5oc6cc(C)ccc6nc-5c4c3C2=O)NC(=O)/C(C)=C\C=C\C(C)C(O)C(C)C(O)C(C)C(OC(C)=O)C1C (configuration not stated) | 0.001 µg/mL (≈ 0.00125 µM) | -21% | -14% | -21% | – | – | – |
| COC1/C=C/OC2(C)Oc3c(C)c(O)c4c(O)c(c(N5CCC(Cc6ccccc6)CC5)c(O)c4c3C2=O)NC(=O)/C(C)=C\C=C\C(C)C(O)C(C)C(O)C(C)C(OC(C)=O)C1C (configuration not stated) | 0.04 µg/mL (≈ 0.0459 µM) | – | – | – | -53% | -51% | -66% |
| COC1/C=C/OC2(C)Oc3c(C)c(O)c4c(O)c(c(N5CCC(CO)CC5)c(O)c4c3C2=O)NC(=O)/C(C)=C\C=C\C(C)C(O)C(C)C(O)C(C)C(OC(C)=O)C1C (configuration not stated) | < 0.1 µg/mL | – | – | – | -14% | -10% | -7% |
| COC1/C=C/OC2(C)Oc3c(C)c(O)c4c(O)c(c(N)c(O)c4c3C2=O)NC(=O)/C(C)=C\C=C\C(C)C(O)C(C)C(O)C(C)C(OC(C)=O)C1C (configuration not stated) | 0.003 µg/mL (≈ 0.00421 µM) | 19% | -2% | 6% | – | – | – |
| COC1/C=C/OC2(C)Oc3c(C)c(O)c4c(O)c(c(N5CCC(C6CCCC6)CC5)c(O)c4c3C2=O)NC(=O)/C(C)=C\C=C\C(C)C(O)C(C)C(O)C(C)C(OC(C)=O)C1C (configuration not stated) | < 0.1 µg/mL | – | – | – | -42% | -40% | -41% |
| Cc1cc(C)c(CN2CCNCC2)c(C)c1 | 128 µg/mL (≈ 586 µM) | 0% | -7% | -5% | – | – | – |
| COC1/C=C/OC2(C)Oc3c(C)c(O)c4c(O)c(c(N5CCNCC5C(=O)O)c(O)c4c3C2=O)NC(=O)/C(C)=C\C=C\C(C)C(O)C(C)C(O)C(C)C(OC(C)=O)C1C (configuration not stated) | 0.5 µg/mL (≈ 0.605 µM) | 53% | -2% | 5% | – | – | – |
| COC1/C=C/OC2(C)Oc3c(C)c(O)c4c(O)c(c(N5CCC(O)CC5)c(O)c4c3C2=O)NC(=O)/C(C)=C\C=C\C(C)C(O)C(C)C(O)C(C)C(OC(C)=O)C1C (configuration not stated) | < 0.1 µg/mL | – | – | – | 0% | -3% | 13% |
| COC1/C=C/OC2(C)Oc3c(C)c(O)c4c(O)c(c(N5CCN(CC(C)C)CC5)c(O)c4c3C2=O)NC(=O)/C(C)=C\C=C\C(C)C(O)C(C)C(O)C(C)C(OC(C)=O)C1C (configuration not stated) | 0.005 µg/mL (≈ 0.00597 µM) | -64% | -50% | -60% | – | – | – |
| COC1/C=C/OC2(C)Oc3c(C)c(O)c4c(O)c(c5[nH]c(N6CCN(Cc7ccccc7)CC6)nc5c4c3C2=O)NC(=O)/C(C)=C\C=C\C(C)C(O)C(C)C(O)C(C)C(OC(C)=O)C1C (configuration not stated) | 0.005 µg/mL (≈ 0.00558 µM) | -23% | -27% | -33% | – | – | – |
| COC1/C=C/OC2(C)Oc3c(C)c(O)c4c(O)c(c(N5CCC(CC6CCCCC6)CC5)c(O)c4c3C2=O)NC(=O)/C(C)=C\C=C\C(C)C(O)C(C)C(O)C(C)C(OC(C)=O)C1C (configuration not stated) | 1 µg/mL (≈ 1.14 µM) | – | – | – | -62% | -67% | -31% |
| COC1/C=C/OC2(C)Oc3c(C)c(O)c4c(O)c(c(N5CCC(C(C)C)CC5)c(O)c4c3C2=O)NC(=O)/C(C)=C\C=C\C(C)C(O)C(C)C(O)C(C)C(OC(C)=O)C1C (configuration not stated) | < 0.1 µg/mL | – | – | – | -61% | -61% | -54% |
| COC1/C=C/OC2(C)Oc3c(C)c(O)c4c(O)c(c(C=NN5CCN6CCCCC6C5)c(O)c4c3C2=O)NC(=O)/C(C)=C\C=C\C(C)C(O)C(C)C(O)C(C)C(OC(C)=O)C1C (configuration not stated) | 0.005 µg/mL (≈ 0.00579 µM) | -27% | -49% | -53% | – | – | – |
| COC1/C=C/OC2(C)Oc3c(C)c(O)c4c(O)c(c(C=O)c(O)c4c3C2=O)NC(=O)/C(C)=C\C=C\C(C)C(O)C(C)C(O)C(C)C(OC(C)=O)C1C (configuration not stated) | 0.01 µg/mL (≈ 0.0138 µM) | 19% | -5% | -14% | – | – | – |

| SMILES | MIC (Staphylococcus aureus) | Activity (Rattus norvegicus [1]) | Activity (Rattus norvegicus [2]) | Activity (Rattus norvegicus [3]) | Activity (Rattus norvegicus [4]) | Activity (Rattus norvegicus [5]) | Activity (Rattus norvegicus [6]) |
| --- | --- | --- | --- | --- | --- | --- | --- |
| COC1/C=C/OC2(C)Oc3c(C)c(O)c4c(O)c(c(N5CCCCC5)c(O)c4c3C2=O)NC(=O)/C(C)=C\C=C\C(C)C(O)C(C)C(O)C(C)C(OC(C)=O)C1C (configuration not stated) | < 0.1 µg/mL | – | – | – | -32% | -36% | -19% |
| COC1/C=C/OC2(C)Oc3c(C)c(O)c4c(O)c(c5c(c4c3C2=O)=NC2(CCN(CC(C)C)CC2)N=5)NC(=O)/C(C)=C\C=C\C(C)C(O)C(C)C(O)C(C)C(OC(C)=O)C1C (configuration not stated) | 0.001 µg/mL (≈ 0.00118 µM) | 14% | -7% | -21% | – | – | – |
| COC1/C=C/OC2(C)Oc3c(C)c(OC(=O)C(C)(C)C)c4c(c3C2=O)C(=O)C(N2CCN(Cc3c(C)cc(C)cc3C)CC2)=C(NC(=O)/C(C)=C\C=C\C(C)C(O)C(C)C(O)C(C)C(OC(C)=O)C1C)C4=O (configuration not stated) | 0.5 µg/mL (≈ 0.502 µM) | – | – | – | -48% | -53% | -32% |
| COC1/C=C/OC2(C)Oc3c(C)c(O)c4c(O)c(c(O)c(O)c4c3C2=O)NC(=O)/C(C)=C\C=C\C(C)C(O)C(C)C(O)C(C)C(OC(C)=O)C1C (configuration not stated) | 0.1 µg/mL (≈ 0.14 µM) | 41% | 4% | 15% | – | – | – |
| CCOC(=O)C1CCN(c2c3c(O)c4c(O)c(C)c5c(c4c2O)C(=O)C(C)(O/C=C/C(OC)C(C)C(OC(C)=O)C(C)C(O)C(C)C(O)C(C)/C=C/C=C(/C)C(=O)N3)O5)CC1 (configuration not stated) | < 0.1 µg/mL | – | – | – | -16% | -16% | 5% |
| COC1/C=C/OC2(C)Oc3c(C)c(O)c4c(O)c(c(C=NN5CCN(C6CCCC6)CC5)c(O)c4c3C2=O)NC(=O)/C(C)=C\C=C\C(C)C(O)C(C)C(O)C(C)C(OC(C)=O)C1C (configuration not stated) | 0.01 µg/mL (≈ 0.0114 µM) | -60% | -62% | -59% | – | – | – |
| COC1/C=C/OC2(C)Oc3c(C)c(O)c4c(O)c(c(N5CCN(Cc6ccc(Cl)cc6)CC5)c(O)c4c3C2=O)NC(=O)/C(C)=C\C=C\C(C)C(O)C(C)C(O)C(C)C(OC(C)=O)C1C (configuration not stated) | 0.002 µg/mL (≈ 0.00221 µM) | -85% | -74% | -73% | – | – | – |
| COC1/C=C/OC2(C)Oc3c(C)c(O)c4c(O)c(c5nc6cc(C)ccc6nc5c4c3C2=O)NC(=O)/C(C)=C\C=C\C(C)C(O)C(C)C(O)C(C)C(OC(C)=O)C1C (configuration not stated) | < 0.008 µg/mL | -21% | -14% | – | – | – | – |
| COC1/C=C/OC2(C)Oc3c(C)c(O)c4c(O)c(c(N5CCC(C(N)=O)CC5)c(O)c4c3C2=O)NC(=O)/C(C)=C\C=C\C(C)C(O)C(C)C(O)C(C)C(OC(C)=O)C1C (configuration not stated) | < 0.1 µg/mL | – | – | – | -9% | -6% | 11% |
| CCCCCCCCCCCCN1CCN(c2c3c(O)c4c(O)c(C)c5c(c4c2O)C(=O)C(C)(O/C=C/C(OC)C(C)C(OC(C)=O)C(C)C(O)C(C)C(O)C(C)/C=C/C=C(/C)C(=O)N3)O5)CC1 (configuration not stated) | 0.15 µg/mL (≈ 0.158 µM) | – | – | – | -56% | -53% | -68% |
| COC1/C=C/OC2(C)Oc3c(C)c(O)c4c(O)c(c(N5CCC(=O)CC5)c(O)c4c3C2=O)NC(=O)/C(C)=C\C=C\C(C)C(O)C(C)C(O)C(C)C(OC(C)=O)C1C (configuration not stated) | < 0.1 µg/mL | – | – | – | 1% | -9% | 53% |
| Cc1cc(C)c(CN2CCN(C3=CC(=O)c4ccccc4C3=O)CC2)c(C)c1 | > 128 µg/mL | 18% | -1% | 6% | – | – | – |
| COC1/C=C/OC2(C)Oc3c(C)c(O)c4c(O)c(c(N5CCN(Cc6ccccc6)CC5)c(O)c4c3C2=O)NC(=O)/C(C)=C\C=C\C(C)C(O)C(C)C(O)C(C)C(OC(C)=O)C1C (configuration not stated) | 0.004 µg/mL (≈ 0.00459 µM) | -56% | -29% | -36% | – | – | – |
| CO[C@H]1/C=C/O[C@@]2(C)Oc3c(C)c(O)c4c(O)c(cc(O)c4c3C2=O)NC(=O)/C(C)=C\C=C\[C@H](C)[C@H](O)[C@@H](C)[C@@H](O)[C@@H](C)[C@H](OC(C)=O)[C@@H]1C [RIFAMYCIN] | 0.001 µg/mL (≈ 0.00143 µM) | 21% | 4% | 1% | – | – | – |
| CCC1CCC2CN(N=Cc3c4c(O)c5c(O)c(C)c6c(c5c3O)C(=O)C(C)(O/C=C/C(OC)C(C)C(OC(C)=O)C(C)C(O)C(C)C(O)C(C)/C=C/C=C(/C)C(=O)N4)O6)CCN2C1 (configuration not stated) | 0.005 µg/mL (≈ 0.00561 µM) | -31% | -62% | -69% | – | – | – |
| COC1/C=C/OC2(C)Oc3c(C)c(O)c4c(O)c(c(C=NN5CCN(Cc6cccc7ccccc67)CC5)c(O)c4c3C2=O)NC(=O)/C(C)=C\C=C\C(C)C(O)C(C)C(O)C(C)C(OC(C)=O)C1C (configuration not stated) | 0.02 µg/mL (≈ 0.0211 µM) | -35% | -69% | -75% | – | – | – |
